One assay concerns KB. Nature of the assay: Cytotoxicity against human KB cells after 4 hrs by MTT assay. It counts as functional. The conditions noted are these: read-out: ED50 (the source's name). The essentials:
(§1)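 KB and HeLa cells from ATCC; growth inhibition read by MTT colorimetric method; ED50 in μg/mL.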
(In general: Tetrazolium dyes change colour on reduction, which living cells bring about.)

In a further assay the test system is HeLa. Nature of the assay: Cytotoxicity against human HeLa cells after 4 hrs by MTT assay. It counts as functional. Conditions: read-out: ED50 (the source's name). The essentials:
as §1

In brackets after ≈: the same amount, converted by molar mass.

Turning to `C[C@@H]1C(CO)=C[C@@]2(C)CC[C@@H]3[C@@H](C)CC[C@@]132` [SUBERGORGIOL], the EC50 with KB and in the assay on HeLa was over 10 µg/mL throughout.
For the compound `CC(=O)O[C@H]1C[C@H](C)[C@H]2CC[C@]3(C)C=C(C(=O)O)[C@@H](C)[C@]123`, the EC50 in the assay with KB and in the assay with HeLa was over 10 µg/mL throughout.
On to `C[C@@H]1CC(=O)[C@@]23[C@@H](C)C(C(=O)O)=C[C@]2(C)CC[C@@H]13` [SUBERGORGIC ACID], for which the EC50 in the assay with KB and in the assay on HeLa was over 10 µg/mL in each case.
As to `COC(=O)C1=C[C@@]2(C)CC[C@@H]3[C@@H](C)C[C@H](OC(C)=O)[C@@]32[C@@H]1C`, the EC50 with KB and in the assay on HeLa was over 10 µg/mL in each case.
Consider `C[C@@H]1C(C(=O)O)=C[C@@]2(C)CC[C@@H]3[C@@H](C)C[C@H](O)[C@@]132`, for which the EC50 in the assay on KB and in the assay on HeLa was over 10 µg/mL each time.
Consider `COC(=O)C1=C[C@@]2(C)CC[C@@H]3[C@@H](C)CC(=O)[C@@]32[C@@H]1C` [SUBERGORGIC ACID METHYL ESTER], for which, in the assay with KB, the EC50 stood at 4.3 µg/mL (≈ 16.4 µM).

For the origin of these results see ChEMBL document CHEMBL1150117, “Two new subergane-based sesquiterpenes from a Taiwanese Gorgonian coral Subergorgia suberosa” (2002).
